What was measured:
Canis familiaris [1] = species: Canis familiaris; assay: Maximum observed change in ADP95 from control value was determined in isolated canine cardiac uM; type: functional, Canis lupus familiaris
How it was run: (§1)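 Canine cardiac Purkinje fibres in gassed physiological saline (95% O2–5% CO2, pH 7.35–7.40) at 36 ± 0.5 °C. Paced at 1.0 Hz with 2 ms pulses at twice diastolic threshold. Intracellular microelectrode recording after up to 1 h of stabilisation; 30 min exposure per concentration; one compound per fibre, with vehicle controls. Readout is concentration giving a 20% change in APD95, or maximal APD95 change; log mean with 90% CI when n > 2.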

Canis familiaris [2] = species: Canis familiaris; assay: Maximum observed change in FRP from control was determined in isolated canine ventricular muscle fibers at a concentration of 100 uM; type: functional, Canis lupus familiaris, Muscle tissue
How it was run: (§2)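 Canine right ventricular papillary muscle strips superfused with O2/CO2-gassed saline at 36 ± 0.5 °C. Bipolar electrogram recording. Stimulated at 4× diastolic threshold (2 ms pulses), equilibrated 60 min. FRP measured at 1000 ms cycle length by S2 after every tenth S1 at shortening intervals. Cumulative concentrations; one compound per strip, with vehicle controls. Readout is concentration giving a 20% FRP change, or maximal change; log mean with 90% CI when n > 2.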

Canis familiaris [3] = species: Canis familiaris; assay: (§3) Concentration that causes 20% increase in functional refractory period (FRP) was determined on isolated canine ventricular muscle fibers; set-up: species or system Canis lupus familiaris, Muscle tissue; how it was run: as §2
Canis familiaris [4] = species: Canis familiaris; assay: (§4) Concentration that causes 20% increase in ADP95 (action potential duration at 95% repolarization) was determined on isolated canine cardiac Purkinje fibers; type: functional; details: Canis lupus familiaris; Purkinje fiber; how it was run: as §1
Canis familiaris [5] = assay: In vivo antiarrhythmic efficacy in a programmed electrical stimulation (PES) model of mongrel dogs expressed as minimum effect dose (iv) at iv dose range of 0.1-30 mg/kg.; type: functional, Canis lupus familiaris, Heart
How it was run: (§5)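 Mongrel dogs (8–17 kg) with two-stage LAD occlusion 24 h earlier, anesthetized with thiopental 15 mg/kg and ventilated; open chest. PES induces SVT/VF; two control arrhythmias 30 min apart. Compound given as 10-min iv infusion, PES repeated 20 min later, dose escalated while still inducible; noninducibility counts as effective. HR and BP reported as % change at effective dose, mean ± SEM.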

Canis familiaris [6] = assay: In vivo antiarrhythmic efficacy in a PES model of mongrel dog expressed as percent change in blood pressure at iv dose range of 0.1-30 mg/kg.; type: functional, Canis lupus familiaris; how it was run: as §5
Canis familiaris [7] = assay: In vivo antiarrhythmic efficacy in a programmed electrical stimulation (PES) model of mongrel dogs reported as number of animals effective at dose range of 0.1-30 mg/kg.; type: functional, Canis lupus familiaris, Heart; how it was run: as §5
Canis familiaris [8] = species: Canis familiaris; assay: Concentration that causes 20% increase in ADP95 (action potential duration at 95% repolarization) was determined on isolated canine cardiac Purkinje fibers;range is 11.2-18.6; type: functional, Canis lupus familiaris, Purkinje fiber; how it was run: as §1
Canis familiaris [9] = assay: In vivo intraduodenal activity in mongrel dogs was assessed by percent change in blood pressure at active dose of 10 mg/kg, administered intradermally; type: functional, Canis lupus familiaris, Artery; details: in the assay text read “intraduodenally” for “intradermally”
How it was run: (§6)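 Healthy dogs (8–20 kg) of either sex, pentobarbital 30 mg/kg iv, ventilated, temperature held at 36 ± 0.5 °C. Compound given intraduodenally as suspension in 0.5% tragacanth. HR, BP and FRP measured at 45 min postdose; second dose if FRP/conduction change below 12%. Active dose means FRP change ≥ 12%; HR and BP given as % change, mean ± SEM.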

Canis familiaris [10] = species: Canis familiaris; assay: Concentration that causes 20% increase in functional refractory period (FRP) was determined on isolated canine ventricular muscle fibers;range is 3.7-162; set-up: species or system Canis lupus familiaris, Muscle tissue; how it was run: as §2
Canis familiaris [11] = assay: In vivo intraduodenal activity in mongrel dogs was assessed by percent change in heart rate at active dose of 10 mg/kg, administered intradermally; type: functional, Canis lupus familiaris; details: in the assay text read “intraduodenally” for “intradermally”; how it was run: as §6
Canis familiaris [12] = assay: In vivo antiarrhythmic efficacy in a PES model of mongrel dog expressed as percent change in heart rate at iv dose range of 0.1-30 mg/kg.; type: functional, Canis lupus familiaris; how it was run: as §5
Canis familiaris [13] = species: Canis familiaris; assay: as §4; type: functional, Canis lupus familiaris, Purkinje fiber; how it was run: as §1
Canis familiaris [14] = assay: In vivo intraduodenal activity in mongrel dogs was assessed by % change in heart rate (10 mg/kg administered intradermally); type: functional, Canis lupus familiaris; details: in the assay text read “intraduodenally” for “intradermally”; how it was run: as §6
Canis familiaris [15] = assay: In vivo intraduodenal activity in mongrel dogs was assessed by % change in blood pressure (10 mg/kg administered intradermally); type: functional, Canis lupus familiaris, Artery; details: in the assay text read “intraduodenally” for “intradermally”; how it was run: as §6
Canis familiaris [16] = species: Canis familiaris; assay: as §3; details: Canis lupus familiaris; Muscle tissue; how it was run: as §2
Canis familiaris [17] = assay: In vivo antiarrhythmic efficacy in PES model of mongrel dogs expressed as percent change in blood pressure at iv dose range of 0.1-10 mg/kg.; type: functional, Canis lupus familiaris; details: in the assay text read “1.0-10 mg/kg” for “0.1-10 mg/kg”; how it was run: as §5
Canis familiaris [18] = assay: In vivo antiarrhythmic efficacy in a programmed electrical stimulation (PES) model of mongrel dogs reported as number of animals effective at dose range of 0.1-10 mg/kg.; type: functional, Canis lupus familiaris, Heart; how it was run: as §5
Canis familiaris [19] = assay: In vivo antiarrhythmic efficacy in a programmed electrical stimulation (PES) model of mongrel dogs expressed as minimum effect dose (iv) at iv dose range of 0.1-10 mg/kg.; type: functional, Canis lupus familiaris, Heart; how it was run: as §5
Canis familiaris [20] = assay: In vivo intraduodenal activity in mongrel dogs was assessed by percent change in heart rate at active dose of 30 mg/kg, administered intradermally; type: functional, Canis lupus familiaris; details: in the assay text read “intraduodenally” for “intradermally”; how it was run: as §6
Canis familiaris [21] = assay: In vivo intraduodenal activity in mongrel dogs was assessed by percent change in blood pressure at active dose of 30 mg/kg, administered intradermally; type: functional, Canis lupus familiaris, Artery; details: in the assay text read “intraduodenally” for “intradermally”; how it was run: as §6
Canis familiaris [22] = species: Canis familiaris; assay: Concentration that causes 20% increase in ADP95 (action potential duration at 95% repolarization) was determined on isolated canine cardiac Purkinje fibers at a concentration range 0.01-10 uM; type: functional, Canis lupus familiaris, Purkinje fiber; how it was run: as §1
[23] = Canis lupus familiaris, Muscle tissue

Row | SMILES | Max delta APD95 (Canis familiaris [1]) [%] | Max delta FRP (Canis familiaris [2]) [%] | Activity (Canis familiaris [3]) [µM] | Activity (Canis familiaris [4]) | Activity (Canis familiaris [13]) [µM] | Activity (Canis familiaris [16]) | further results
1 | C[n+]1ccn(CC(O)c2ccccc2)c1.[Br-] (configuration not stated) | 12 | 22 | 50 | Not recorded |  |  | 
2 | Cc1c(C)[n+](C)c(C)n1CC(=O)c1ccc(NS(C)(=O)=O)cc1.[Cl-] |  | 26 | 15.8 | Not recorded |  |  | Max delta APD95 (Canis familiaris [1]; Canis lupus familiaris): Minimal effects
3 | CC(C)NCC(O)c1ccc(NS(C)(=O)=O)cc1.Cl (configuration not stated) [SOTALOL HYDROCHLORIDE] | 48 | 23 |  |  |  |  | Mean effective dose (Canis familiaris [5]): 1.4; Change (Canis familiaris [6]): -23%; No. of animals (Canis familiaris [7]): 3; Activity (Canis familiaris [8]): 14.4 µM; Change (Canis familiaris [9]): 8%; Activity (Canis familiaris [10]): 24.7 µM; Change (Canis familiaris [11]): -11%; Change (Canis familiaris [12]): -23%
4 | C[n+]1ccn(CC(O)c2ccc(NS(C)(=O)=O)cc2)c1 (configuration not stated) | 55 | 24 | 8.7 |  | 0.6 |  | 
5 | CC[n+]1ccn(CC(O)c2ccc(NS(C)(=O)=O)cc2)c1.[Cl-] (configuration not stated) | 65 | 26 | 28.2 |  | 6.2 |  | 
6 | CCS(=O)(=O)Nc1ccc(C(O)Cn2cc[n+](C)c2)cc1.[Cl-] (configuration not stated) | 27 | 27 | 14.5 |  | 30 |  | 
7 | CCCCCCC[n+]1ccn(CC(O)c2ccc(NS(C)(=O)=O)cc2)c1.O=P([O-])(O)O (configuration not stated) | 50 | 24 | 9 |  | 2.8 |  | Heart rate (Canis familiaris [14]): -10%; Blood pressure (Canis familiaris [15]): 6%
8 | C[n+]1ccn(CCC(=O)c2ccc(NS(C)(=O)=O)cc2)c1.[Cl-] | 26 | 29 | 17.8 |  | 38.3 |  | Heart rate (Canis familiaris [14]): -2%; Blood pressure (Canis familiaris [15]): 6%
9 | CC(C)[n+]1ccn(CC(O)c2ccc(NS(C)(=O)=O)cc2)c1 (configuration not stated) |  |  |  | Not recorded |  | Not recorded | Max delta APD95 (Canis familiaris [1]; Canis lupus familiaris): Minimal effects
10 | CC(C)[n+]1ccn(CC(=O)c2ccc(NS(C)(=O)=O)cc2)c1.[Cl-] |  | 14 |  | Not recorded |  | Not recorded | Max delta APD95 (Canis familiaris [1]; Canis lupus familiaris): Minimal effects
11 | C[n+]1ccn(CCCc2ccc(NS(C)(=O)=O)cc2)c1.O=P([O-])(O)O | 47 | 13 |  |  | 7.2 | Not recorded | 
12 | CC[n+]1ccn(CC(=O)c2ccc(NS(C)(=O)=O)cc2)c1.[Cl-] | 26 | 26 | 28.2 |  | 49.4 |  | 
13 | C[n+]1ccn(CC(=O)c2ccc(NS(=O)(=O)C(F)(F)F)cc2)c1 |  |  |  | Not recorded |  | Not recorded | Max delta APD95 (Canis familiaris [1]; Canis lupus familiaris): Minimal effects; Max delta FRP (Canis familiaris [2]; [23]): Minimal effects
14 | Cc1c(C)[n+](C)c(C)n1CC(O)c1ccc(NS(C)(=O)=O)cc1.[Cl-] (configuration not stated) | 13 | 29 | 2.5 | Not recorded |  |  | Heart rate (Canis familiaris [14]): -12%; Blood pressure (Canis familiaris [15]): 19%
15 | C[n+]1ccn(CCc2ccc(NS(C)(=O)=O)cc2)c1.[I-] | 45 | 24 | 10 |  | 2.6 |  | Blood pressure (Canis familiaris [17]): 13%; No. effective (Canis familiaris [18]): 2; Min effective dose (Canis familiaris [19]): 6.5; Heart rate (Canis familiaris [20]): -13%; Blood pressure (Canis familiaris [21]): 3%
16 | CCS(=O)(=O)Nc1ccc(C(=O)Cn2cc[n+](C)c2)cc1.[Cl-] | 33 | 26 | 40 |  | 29 |  | 
17 | C[n+]1ccn(C[C@H](O)c2ccc(NS(C)(=O)=O)cc2)c1.[Cl-] | 58 | 25 | 14 |  | 0.3 |  | 
18 | CCCCCCC[n+]1ccn(CC(=O)c2ccc(NS(C)(=O)=O)cc2)c1.[Br-] | 21 | 14 |  |  |  | Not recorded | Activity (Canis familiaris [22]): 9 µM
19 | C[n+]1ccn(C[C@@H](O)c2ccc(NS(C)(=O)=O)cc2)c1.[Cl-] | 74 | 31 | 7.5 |  | 0.7 |  | 
20 | C[n+]1ccn(CCC(O)c2ccc(NS(C)(=O)=O)cc2)c1.[Cl-] (configuration not stated) |  | 20 | 100 | Not recorded |  |  | Max delta APD95 (Canis familiaris [1]; Canis lupus familiaris): Minimal effects
21 | C[n+]1ccn(CC(=O)c2ccccc2)c1.[Br-] |  |  |  |  | 69 | Not recorded | Max delta FRP (Canis familiaris [2]; [23]): Minimal effects
22 | Cc1n(CC(=O)c2ccc(NS(C)(=O)=O)cc2)cc[n+]1C.[Cl-] | 33 | 32 | 14.7 |  | 24.8 |  | 
23 | C[n+]1ccn(CC(O)c2ccc(NS(=O)(=O)C(F)(F)F)cc2)c1 (configuration not stated) |  |  |  | Not recorded |  | Not recorded | Max delta APD95 (Canis familiaris [1]; Canis lupus familiaris): Minimal effects; Max delta FRP (Canis familiaris [2]; [23]): Minimal effects

From ChEMBL document CHEMBL1123879, “Synthesis and antiarrhythmic activity of novel 3-alkyl-1-[omega-[4-[(alkylsulfonyl)amino]phenyl]-omega- hydroxyalkyl]-1H-imidazolium salts and related compounds” (J Med Chem, 1987)
